SIRT5 inh: blocks human SIRT5 desuccinylation of peptide; Purified SirT5, succinyl-peptide AMC, trypsin-coupled fluorescence; hit rate 1.1% among 330,000; inhibition, % at 15 µM; Q9NXA8; in the data active = inhibition above about 15%
Target sequence (Q9NXA8 whole entry, looked up): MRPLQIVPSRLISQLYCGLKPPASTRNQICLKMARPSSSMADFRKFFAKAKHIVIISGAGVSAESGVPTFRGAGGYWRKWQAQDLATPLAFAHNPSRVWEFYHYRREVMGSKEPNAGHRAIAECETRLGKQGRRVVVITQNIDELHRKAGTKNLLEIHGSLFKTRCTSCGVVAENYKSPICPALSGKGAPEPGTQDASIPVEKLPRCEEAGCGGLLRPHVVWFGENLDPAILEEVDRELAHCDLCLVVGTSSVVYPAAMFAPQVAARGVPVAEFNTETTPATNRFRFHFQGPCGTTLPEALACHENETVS
UCH37 DUB inh: blocks the human deubiquitinase UCH37. AID 588478. hit rate 0.33% among 330,000. inhibition, % (test concentration not listed). purified proteasome/UCH37, Ub-AMC cleavage fluorescence;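 active = mean inhibition over replicate wells above about 20%, limit read from the data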;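 note: 0% = compound-free wells with enzyme and 100% = wells lacking proteasome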
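Signal – fluorescence, ex 355 nm, em 460 nm · System – Proteasome-bound UCH37 · Input – 0.15 nM proteasome as dispensed · Timing – 30 min preincubation with enzyme, 25 min cleavage at room temperature · Read-out basis – percent inhibition of cleavage signal versus uninhibited and no-proteasome wells · Medium – Tris-HCl pH 7.4 with ATP-MgCl2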
CASP6 VEID inh: blocks human caspase-6 cleavage activity. P55212. purified caspase-6, Z-VEID-R110 cleavage fluorescence. inhibition, % at 12.5 µM. hit rate 0.53% among 350,000. AID 686996;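 active = mean inhibition across replicates at least about 35%, with every replicate also reaching that limit, limit read from the data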;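 note: 0% = median of neutral control wells and 100% = no fluorescence left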
Target sequence (P55212 24-179 limits assumed): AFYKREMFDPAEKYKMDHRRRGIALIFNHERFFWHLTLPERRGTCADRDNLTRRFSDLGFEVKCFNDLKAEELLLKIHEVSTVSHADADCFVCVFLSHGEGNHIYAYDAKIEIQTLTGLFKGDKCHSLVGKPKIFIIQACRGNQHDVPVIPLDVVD
Target sequence (P55212 194-293 limits assumed): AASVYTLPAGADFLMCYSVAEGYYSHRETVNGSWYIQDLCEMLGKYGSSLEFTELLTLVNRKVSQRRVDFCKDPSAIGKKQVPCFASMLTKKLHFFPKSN
FGF22 binding-1: FGF22 (human) thermal shift binding | activity (Tm shift, normalised), % at 9.99 µM | recombinant FGF22 thermal shift, SYPRO orange fluorescence; percent of sucrose octasulfate shift, DMSO zero | Q9HCT0 | AID 651658 | hit rate 1.5% among 340,000;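 active = mean Tm shift, scaled 0 neutral to 100 positive control, at about 1.3% or above, every replicate too, limit read from the data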
Target sequence (Q9HCT0 whole entry, looked up): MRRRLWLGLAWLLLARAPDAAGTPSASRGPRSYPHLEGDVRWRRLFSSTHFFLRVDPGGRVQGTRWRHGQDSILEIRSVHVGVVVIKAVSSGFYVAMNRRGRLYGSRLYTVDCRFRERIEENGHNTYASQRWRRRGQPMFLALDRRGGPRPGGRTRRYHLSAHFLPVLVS
NSD2 HMT inh: inhibitors of human histone methyltransferase NSD2. O96028. NSD2 peptide methylation, AlphaScreen, 120 min. inhibition, % at 12.5 µM. hit rate 0.54% among 310,000. AID 743445; in the data active = inhibition above about 50%
FGF22 binding-2: FGF22 (human) binding in thermal shift; shares compounds with FGF22 binding-1; recombinant FGF22 thermal shift, SYPRO orange fluorescence; thermal shift activity, °C (ΔTm) at 38 µM; hit rate 2% among 1,000; AID 720646;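 active = fitted rise in melting shift crosses a set limit at or below the top valid dose tested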
FGF22 TSA DP: FGF22 (human) binding by thermal shift | AID 743017 | Thermal shift assay, SYPRO orange, melting temperature shift | Tm shift (activity), % at 38 µM | 50 tested, under 10 active | shares compounds with FGF22 binding-1;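 active = compounds whose fitted dose curve of melting temperature shift rises past a set threshold within the tested doses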
TSA no protein: counter-screen for FGF22 binders: compound-only thermal shift, no protein; shares compounds with FGF22 binding-1; compound-only SYPRO orange thermal shift counter-screen; AC50, µM (series often up to 38 µM); hit rate 2% among 1,000;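 active = rising signal whose fitted curve reaches the 0.54 level within the top valid dose, showing a melting point, actives reach about 13 µM in these data; inactive = the rest, including activity in the opposite direction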; note: value is where the raw curve crosses a fixed level and not half-maximal
Numbers without * were called inactive; i = inactive; . = no result shown; [ ] = remark or other dose. This is a sample that favours compounds with a hit; in the whole collection about 2.6% have one here.

SMILES | SIRT5 inh | UCH37 DUB inh | CASP6 VEID inh | FGF22 binding-1 | NSD2 HMT inh | FGF22 binding-2 | TSA no protein | others
C[C@@H]1CCCCO[C@@H](CN(C)C(=O)CCCN(C)C)[C@H](C)CN([C@@H](C)CO)C(=O)c2cc(NS(C)(=O)=O)ccc2O1 | 0.6 | . | -0.7 | -0.2 | . | . | .
Cc1cc(Cl)ccc1NC(=O)CN1CCCC1 | -2.5 | 1.5 | 2.1 | 0.0 | 1.3 | . | .
CO[C@H]1CN(C)C(=O)c2cc(NC(=O)Nc3ccccc3F)ccc2OC[C@@H](C)N(Cc2ccccc2C(=O)O)C[C@H]1C | . | . | 17.0 | -0.2 | . | . | .
C[C@H]1CCCCO[C@H](CN(C)Cc2ccncc2)[C@@H](C)CN([C@@H](C)CO)C(=O)c2cc(NC(=O)c3ccncc3)ccc2O1 | -2.6 | . | 0.1 | 1.2* | . | 0.044 | i
CCC(=O)N1[C@H](CO)[C@@H](c2ccccc2)C12CN(C(=O)c1cnccn1)C2 | -1.6 | . | 0.1 | 1.3* | . | -0.085 | i
CC(=O)N(C)C[C@@H]1Oc2ncc(C#CC(C)(C)O)cc2C(=O)N([C@@H](C)CO)C[C@H]1C | -2.7 | . | 2.3 | 1.6* | . | -0.045 | i
C/C=C/c1ccc2c(c1)O[C@H](CN(C)C(=O)c1ccccc1)[C@@H](C)CN([C@H](C)CO)S2(=O)=O | -0.8 | . | 1.5 | -0.2 | . | . | .
NC(=O)c1cccnc1Nc1ccccc1F | 0.3 | 3.6 | -0.7 | 1.4* | -0.5 | 0.114 | i
CC(OC(=O)c1ccccc1)C(=O)NCCC1=CCCCC1 (stereo not given) | -2.8 | 4.5 | 3.5 | 1.6* | -0.4 | 0.119 | i
Cn1cccc1/C=N/NC(=O)Cc1cccc2ccccc12 | -6.7 | . | -4.5 | 2.1* | 7.1 | 0.066 | i
CC(c1ccccc1)N1C(=O)c2cccnc2C1=O (stereo not given) | 0.5 | 3.9 | 0.7 | 0.1 | -1.3 | . | .
NS(=O)(=O)c1ccc(NC(=O)CN2CCCCC2)cc1 | . | 5.0 | . | . | 0.5 | . | .
CC(C)NC(=S)NN=C1CCCCc2ccccc21 | . | 2.1 | . | . | . | . | .
COc1ccc(S(=O)(=O)N(C)C[C@H]2OCCCC[C@@H](C)Oc3ccc(NC(=O)CCCCCC(=O)Nc4ccccc4N)cc3C(=O)N([C@H](C)CO)C[C@@H]2C)cc1 | . | . | . | -0.1 | . | . | .
O=C(Nc1ccc2c(c1)OCO2)c1cnn2cccnc12 | -3.4 | 3.6 | -0.2 | 1.9* | 0.5 | 0.128 | i
CCC(CC)CN1CCC(CN2C(=O)C(=O)NC[C@@H]2CC(C)C)CC1 | 0.2 | . | 5.7 | 1.9* | . | . | i
O=c1[nH]c2cc([N+](=O)[O-])c([N+](=O)[O-])cc2[nH]c1=O | 2.1 | 10.1 | 6.4 | 0.1 | -0.9 | . | .
C[C@@H]1CN([C@@H](C)CO)C(=O)c2cc(-c3cccnc3)cnc2O[C@H]1CN(C)C(=O)Cc1cccnc1 | 1.4 | . | 2.7 | -0.5 | . | . | .
O=C(Nc1ccc2snnc2c1)N1CCOCC1 | . | -1.1 | . | . | -0.4 | . | .
COc1cccc(S(=O)(=O)Nc2ccc3c(c2)[C@@H]2C[C@H](CC(=O)NC4CCCCC4)O[C@@H](CO)[C@@H]2O3)c1 | 3.2 | . | -4.6 | 1.6* | . | 0.139 | i
N#CC1=C(N)NC(SCC(=O)O)=C(C#N)C12CCCC2 | . | 7.2 | . | . | 0.0 | . | .
COc1ccc(S(=O)(=O)Nc2ccc(NC(C)=O)cc2)cc1Cl | -0.1 | 2.7 | -2.1 | 1.7* | -2.4 | -0.005 | i
COc1ccc(-c2nc3ccc([N+](=O)[O-])cc3[nH]2)cc1 | -0.1 | 4.5 | -1.6 | 2.6* | -3.2 | 0.11 | i
O=C(N[C@H]1C=C[C@H](CC(=O)N2CCCCC2)O[C@H]1CO)c1cccc(F)c1 | -0.5 | . | -0.3 | 1.5* | . | . | i
CNC[C@H]1Oc2ccc(NC(=O)C3CCCCC3)cc2C(=O)N([C@@H](C)CO)C[C@H]1C | -2.5 | . | -0.6 | 1.2* | . | 0.17[42 µM] | i
SMILES | SIRT5 inh | UCH37 DUB inh | CASP6 VEID inh | FGF22 binding-1 | NSD2 HMT inh | FGF22 binding-2 | TSA no protein | others
C[C@H](CO)N1C[C@H](C)[C@H](CN(C)C(=O)Nc2ccccc2)Oc2ncc(C#CCN(C)C)cc2C1=O | -4.1 | . | -1.8 | 0.0 | . | . | .
COc1cccc(NC(=O)N(C)C[C@@H]2Oc3cc(-c4ccccc4F)ccc3S(=O)(=O)N([C@@H](C)CO)C[C@@H]2C)c1 | 3.6 | . | -4.3 | 2.1* | . | -0.219 | i
COc1ccc(CCN2C(=O)N(c3ccc(OC)cc3)C(=O)C2CC(=O)Nc2ccccc2)cc1 (stereo not given) | . | 1.6 | 1.2 | 0.2 | 1.2 | . | .
C[C@H]1CN([C@@H](C)CO)S(=O)(=O)c2ccc(-c3ccncc3)cc2O[C@@H]1CN(C)C(=O)CN(C)C | -2.0 | . | 0.9 | 0.0 | . | . | .
CCc1nnc(NC(=O)CN2CCN(Cc3ccc(C)cc3)CC2)s1 | 0.3 | 3.1 | 0.8 | 1.7* | 0.7 | 0.157 | i
COc1ccccc1NC(=O)N1CC(=O)N2[C@H](C1)[C@@H](c1ccc(C#Cc3ccccc3)cc1)[C@@H]2CO | 8.0 | . | -0.1 | . | . | . | .
CCOc1ccc(C=Nn2c(-c3ccccc3)n[nH]c2=S)cc1 | . | 2.8 | . | . | . | . | .
CCc1nnc(NS(=O)(=O)c2ccc(NC(=O)c3ccc(Br)cc3)cc2)s1 | 0.9 | 5.5 | 0.5 | 1.6* | 0.9 | 0.019 | i
CCNC(=O)C1(C)CCCN(C(=O)C2(c3ccc(Cl)cc3)CCCC2)C1 (stereo not given) | . | . | -0.7 | 1.6* | -1.5 | 0.037 | i
COc1cccc(NC(=O)N(C)C[C@H]2Oc3cc(-c4ccccc4F)ccc3S(=O)(=O)N([C@H](C)CO)C[C@H]2C)c1 | 15.6* | . | -1.4 | 2.3* | . | 0.137 | 11.5µM*
O=C(C[C@@H]1CC[C@H]2[C@@H](COC[C@@H](O)CN2C(=O)c2ccc(F)cc2)O1)NCc1cccc(F)c1 | -2.5 | . | -1.0 | 1.5* | . | 0.035 | i
COC(=O)[C@@]12C[C@@H](CC(=O)NCc3cccc(C(F)(F)F)c3)C(=O)N(Cc3ccccc3)C1=CCC(C)(C)C2 | . | . | -1.7 | 41.7 | . | . | .
CCOC(=O)CSc1ccc(C(=O)Nc2ccc(Cl)cc2)cn1 | -1.6 | 2.4 | 0.6 | 0.2 | -0.2 | . | .
CO[C@H]1CN(C)C(=O)c2ccc(NC(=O)CC(F)(F)F)cc2OC[C@@H](C)N(C(C)=O)C[C@@H]1C | . | . | -0.3 | 0.4 | . | . | .
O=S(=O)(O)c1cccc2cccc(Nc3ccccc3)c12 | 57.0* | -33.8 | 56.2* | 1.5* | 35.6 | 0.012 | i
COc1ccc(C=NNC(=O)c2nn(-c3ccc(Cl)cc3)c(=O)c3c(N)scc23)cc1 | . | 11.4 | . | . | . | . | .
Cc1nn(-c2ccccc2)c(Cl)c1/C=N/NC(=O)c1cccnc1 | -1.8 | . | 3.8 | 16.6* | -2.3 | 0.106 | i
O=C(Nc1ccc(S(=O)(=O)N2CCCC2)cc1)c1cccs1 | -1.2 | 3.6 | -5.1 | 2.1* | -0.1 | -0.654 | i | FGF22 TSA DP=-0.2
COc1ccc(NC(=O)CCCN2C(=O)CCC2=O)cc1Cl | . | -3.0 | . | . | -2.9 | . | .
